Assays:
Plasmodium falciparum [1] = experiment: Antiplasmodial activity against chloroquine-resistant Plasmodium falciparum Dd2 after 72 hrs by malaria SYBR Green I-based fluorescence assay; assay type: functional, organism-based; conditions: Dd2, 72 h
Procedure, shortened: (§1)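 Parasites kept continuously in O+ human erythrocytes with 10% human serum under 7% CO2/5% O2/88% N2. Test compounds from 100 mM DMSO stocks, serially diluted in culture medium, added in quadruplicate to asynchronous cultures at 0.2% parasitemia, 2% hematocrit. Incubated 72 h, 37 C. Lysis buffer with SYBR Green I added, 1 h 37 C dark. Fluorescence read at ex 497/em 520 nm. IC50 from nonlinear logistic dose-response regression.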

[2] = Cytotoxicity against african green monkey Vero cells at 6.17 uM after 72 hrs by MTT assay; assay type: cell-based; conditions: chlorocebus sabaeus, read-out: INH
[3] = Cytotoxicity against african green monkey Vero cells at 55.56 uM after 72 hrs by MTT assay; assay type: cell-based; conditions: chlorocebus sabaeus, read-out: INH
[4] = Cytotoxicity against african green monkey Vero cells at 18.52 uM after 72 hrs by MTT assay; assay type: cell-based; conditions: chlorocebus sabaeus, read-out: INH
Plasmodium falciparum [5] = experiment: Antiplasmodial activity against chloroquine-susceptible Plasmodium falciparum 3D7 after 72 hrs by malaria SYBR Green I-based fluorescence assay; assay type: functional, organism-based; conditions: 3D7, 72 h; procedure, shortened: as §1
[6] = Cytotoxicity against african green monkey Vero cells at 166.67 uM after 72 hrs by MTT assay; assay type: cell-based; conditions: chlorocebus sabaeus, read-out: INH

With `COc1cc(O)c2c(c1)[C@@H]1O[C@@H]1C[C@H](O)[C@H](O)[C@@H](O)/C=C/C[C@H](C)OC2=O` [AIGIALOMYCIN B] the IC50 (Plasmodium falciparum [1]) was 13.5 µM, the cytotoxicity at 72 h, 6.17 µM [2] was 0% and the cytotoxicity at 72 h, 55.56 µM [3] was 2.3%. For the same compound, the cytotoxicity at 72 h, 18.52 µM [4] was 0%, the IC50 (Plasmodium falciparum [5]) was 0.65 µM and the cytotoxicity at 72 h, 166.67 µM [6] was 30.2%.
`C[C@H]1C/C=C/[C@@H](O)[C@@H](O)CC/C=C/c2cc(O)cc(O)c2C(=O)O1` [AIGIALOMYCIN D] showed an IC50 (Plasmodium falciparum [1]) of 10.5 µM, a cytotoxicity at 72 h, 6.17 µM [2] of 3.4% and a cytotoxicity at 72 h, 55.56 µM [3] of 30.2%. For the same compound, the cytotoxicity at 72 h, 18.52 µM [4] was 12.5%, the IC50 (Plasmodium falciparum [5]) was 3.1 µM and the cytotoxicity at 72 h, 166.67 µM [6] was 56.3%.
`COc1cc(O)c2c(c1)[C@@H](O)[C@H](C[C@H](O)[C@H](O)[C@@H](O)/C=C/C[C@H](C)O)OC2=O` [AIGIALOMYCIN F] gave an IC50 (Plasmodium falciparum [1]) of over 50 µM, a cytotoxicity at 72 h, 6.17 µM [2] of 2.3% and a cytotoxicity at 72 h, 55.56 µM [3] of 20.3%. It also gave a cytotoxicity at 72 h, 18.52 µM [4] of 15.6%, an IC50 (Plasmodium falciparum [5]) of 0.0109 µM and a cytotoxicity at 72 h, 166.67 µM [6] of 43.2%.
Work on `C[C@@H]1CC[C@H]2[C@@H](C)C(=O)O[C@@H]3O[C@@]4(C)CC[C@@H]1[C@]32OO4` [ARTEMISININ] yielded an IC50 (Plasmodium falciparum [1]) of 0.0135 µM and an IC50 (Plasmodium falciparum [5]) of 0.0125 µM.
For `COc1cc(O)c2c(c1)[C@@H]1O[C@@H]1C[C@H](O)[C@H](O)[C@H](O)/C=C/C[C@H](C)OC2=O` [PAECILOMYCIN A], the IC50 (Plasmodium falciparum [1]) was over 50 µM, the cytotoxicity at 72 h, 6.17 µM [2] was 0% and the cytotoxicity at 72 h, 55.56 µM [3] was 0%. It also gave a cytotoxicity at 72 h, 18.52 µM [4] of 0%, an IC50 (Plasmodium falciparum [5]) of 0.78 µM and a cytotoxicity at 72 h, 166.67 µM [6] of 29.6%.
Compound `COc1cc(O)c2c(c1)[C@@H]1O[C@H]([C@H](O)/C=C/C[C@H](C)OC2=O)[C@@H](O)C[C@H]1O` [PAECILOMYCIN B] has an IC50 (Plasmodium falciparum [1]) of over 50 µM, a cytotoxicity at 72 h, 6.17 µM [2] of 0% and a cytotoxicity at 72 h, 55.56 µM [3] of 5.6%. For the same compound, the cytotoxicity at 72 h, 18.52 µM [4] was 0%, the IC50 (Plasmodium falciparum [5]) was 3.8 µM and the cytotoxicity at 72 h, 166.67 µM [6] was 46.3%.
In the case of `COc1cc(O)c2c(c1)[C@@H]([C@H](O)C[C@H](O)[C@H](O)[C@@H](O)/C=C/C[C@H](C)O)OC2=O` [PAECILOMYCIN C], the IC50 (Plasmodium falciparum [1]) is reported as over 50 µM and the IC50 (Plasmodium falciparum [5]) is reported as over 50 µM.
In the case of `COc1cc(O)c2c(c1)[C@@H]([C@H](O)C[C@H](O)[C@H](O)[C@H](O)/C=C/C[C@H](C)O)OC2=O` [PAECILOMYCIN D], the IC50 (Plasmodium falciparum [1]) is reported as over 50 µM and the IC50 (Plasmodium falciparum [5]) is reported as over 50 µM.
`COc1cc(O)c2c(c1)/C=C/C[C@H](O)[C@H](O)[C@@H](O)CCC[C@H](C)OC2=O` [PAECILOMYCIN E] showed an IC50 (Plasmodium falciparum [1]) of 8.8 µM, a cytotoxicity at 72 h, 6.17 µM [2] of 0% and a cytotoxicity at 72 h, 55.56 µM [3] of 23.5%. For the same compound, the cytotoxicity at 72 h, 18.52 µM [4] was 3.4%, the IC50 (Plasmodium falciparum [5]) was 0.02 µM and the cytotoxicity at 72 h, 166.67 µM [6] was 50.2%.
In the case of `COc1cc(O)c2c(c1)/C=C/C[C@H](O)[C@H](O)[C@H](O)CCC[C@H](C)OC2=O` [PAECILOMYCIN F], the IC50 (Plasmodium falciparum [1]) is reported as 1.7 µM, the cytotoxicity at 72 h, 6.17 µM [2] is reported as 2.3% and the cytotoxicity at 72 h, 55.56 µM [3] is reported as 25.7%. The cytotoxicity at 72 h, 18.52 µM [4] was 10.4%, the IC50 (Plasmodium falciparum [5]) was 1.1 µM and the cytotoxicity at 72 h, 166.67 µM [6] was 58.5%.
In the case of `COc1cc(O)c2c(c1)/C=C/C[C@H](O)[C@H](O)[C@@H](O)/C=C/C[C@H](C)OC2=O` [ZEAENOL], the IC50 (Plasmodium falciparum [1]) is reported as over 50 µM and the IC50 (Plasmodium falciparum [5]) is reported as over 50 µM.

Source: ChEMBL document CHEMBL1157804, “beta-Resorcylic acid lactones from a Paecilomyces fungus” (J Nat Prod, 2010)
